ChEMBL document CHEMBL4373711, “Development of 3,5-Dinitrophenyl-Containing 1,2,4-Triazoles and Their Trifluoromethyl Analogues as Highly Efficient Antitubercular Agents Inhibiting Decaprenylphosphoryl-β-d-ribofuranose 2'-Oxidase” (J Med Chem, 2019)
pIC50: −log10 of the molar value. Values after ≈ are worked out from the molar mass of the structure shown. Active and inactive are the calls of the source. The calls are words filed in the database; no cut-off is given here.

Tests used:
[1] = test system: Mycobacterium tuberculosis; assay: Antitubercular activity against Mycobacterium tuberculosis H37Rv; type: functional
Aspergillus flavus = assay: Antifungal activity against Aspergillus flavus CCM 8363 at highest concentration measured after 24 to 48 hrs by alamar blue dye based broth microdilution assay; type: functional, organism-based
[2] = test system: Mycobacterium tuberculosis; assay: Antimycobacterial activity against Mycobacterium tuberculosis H37Rv CNCTC My 331/88 after 14 days; type: functional; conditions: H37Rv CNCTC My 331/88, 336 h
Outline: (§1)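 M. tuberculosis strains (H37Rv and clinical MDR/XDR isolates) tested by microdilution in Šula's semisynthetic medium. Compounds were dissolved in DMSO and tested at 32 to 0.03 µM in twofold steps. Inoculum was a 1.0 McFarland suspension diluted 10-3. Plates were incubated at 37 °C and read at 14 and 21 days.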

[3] = Cytotoxicity against human HepG2 cells assessed as cell viability at 30 uM after 48 hrs by CellTiter 96 aqueous one solution assay relative to control; type: cell-based; conditions: read-out: Activity
Outline: (§2)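 HepG2 (DMEM, 10% FBS, 1 mM pyruvate) or A431 (DMEM, 10% FBS) seeded 10,000 cells/well, 24 h at 37 °C, 5% CO2, then 30 µM compound for 48 h. MTS reagent 60 min, absorbance 490 nm, background subtracted; 0.1% DMSO vehicle = 100%, 10% SDS = 0% viability.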

Enterococcus faecalis = assay: Antibacterial activity against Enterococcus faecalis ATCC 29212 CCM 4224 at highest concentration measured after 24 to 48 hrs by alamar blue dye based broth microdilution assay; type: functional, organism-based
Mycobacterium kansasii [4] = assay: Antimycobacterial activity against Mycobacterium kansasii CNCTC My 235/80 after 21 days; type: functional; conditions: CNCTC My 235/80, 504 h
Outline: (§3)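 Microdilution in Šula's semisynthetic medium; compounds in DMSO at 32–0.03 µM. Inoculum from 1.0 McFarland suspension diluted 10-4. […] Isoniazid and rifampicin as reference drugs.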

[5] = test system: Staphylococcus epidermidis; assay: Antibacterial activity against Staphylococcus epidermidis at highest concentration measured after 24 to 48 hrs by alamar blue dye based broth microdilution assay; type: functional, organism-based
Serratia marcescens = assay: Antibacterial activity against Serratia marcescens at highest concentration measured after 24 to 48 hrs by alamar blue dye based broth microdilution assay; type: functional, organism-based
Staphylococcus aureus [6] = assay: Antibacterial activity against Staphylococcus aureus subsp. aureus ATCC 29213 CCM 4223 at highest concentration measured after 24 to 48 hrs by alamar blue dye based broth microdilution assay; type: functional, organism-based
HepG2 = assay: Cytotoxicity against human HepG2 cells assessed as reduction in cell viability after 48 hrs by CellTiter 96 aqueous one solution assay; type: cell-based; conditions: HepG2, 48 h
[7] = Genotoxicity in Salmonella typhimurium TA98 at 30 uM in presence of rat liver S9 fraction by Ames test; type: toxicity, subcellular; conditions: salmonella enterica subsp. enterica serovar typhimurium, s9, 30 µM
Outline: (§4)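 Microplate fluctuation Ames reverse-mutation test following kit instructions; TA98 detects frameshift and TA100 base-exchange mutations. Compound at 30 µM final with Aroclor-1254-induced rat liver S9 plus cofactors.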

A-431 = assay: Cytotoxicity against human A431 cells assessed as reduction in cell viability after 48 hrs by CellTiter 96 aqueous one solution assay; type: cell-based; conditions: A-431, 48 h
Mycobacterium kansasii [8] = assay: Antimycobacterial activity against Mycobacterium kansasii CNCTC My 235/80 after 14 days; type: functional; conditions: CNCTC My 235/80, 336 h; outline: as §3
Mycobacterium avium [9] = assay: Antimycobacterial activity against Mycobacterium avium CNCTC My 330/88 after 21 days; type: functional; conditions: CNCTC My 330/88, 504 h
Outline: (§5)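 M. avium was tested by microdilution in Šula's semisynthetic medium, with compounds dissolved in DMSO and serially diluted from 1000 down to 1. Inoculum was a 1.0 McFarland suspension diluted 10-5. Plates were incubated at 37 °C and read at 14 and 21 days. […] Isoniazid and rifampicin served as standards.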

Klebsiella pneumoniae = assay: Antibacterial activity against Klebsiella pneumoniae at highest concentration measured after 24 to 48 hrs by alamar blue dye based broth microdilution assay; type: functional, organism-based
[10] = test system: Mycobacterium tuberculosis; assay: Antimycobacterial activity against XDR Mycobacterium tuberculosis Praha 131 after 21 days; type: functional; conditions: Praha 131, 504 h; outline: as §1
[11] = test system: Mycobacterium tuberculosis; assay: Antimycobacterial activity against Mycobacterium tuberculosis H37Rv CNCTC My 331/88 after 21 days; type: functional; conditions: H37Rv CNCTC My 331/88, 504 h; outline: as §1
Pichia kudriavzevii = assay: Antifungal activity against Candida krusei ATCC 6258 CCM8271 at highest concentration measured after 24 to 48 hrs by alamar blue dye based broth microdilution assay; type: functional, organism-based
Candida parapsilosis = assay: Antifungal activity against Candida parapsilosis ATCC 22019 CCM 8260 at highest concentration measured after 24 to 48 hrs by alamar blue dye based broth microdilution assay; type: functional, organism-based
[12] = test system: Trichophyton interdigitale; assay: Antifungal activity against Trichophyton interdigitale ATCC 9533 CCM 8377 at highest concentration measured after 72 to 120 hrs by alamar blue dye based broth microdilution assay; type: functional
Pseudomonas aeruginosa = assay: Antibacterial activity against Pseudomonas aeruginosa ATCC 27853 CCM 3955 at highest concentration measured after 24 to 48 hrs by alamar blue dye based broth microdilution assay; type: functional, organism-based
Mycobacterium kansasii [13] = assay: Antimycobacterial activity against Mycobacterium kansasii 6509/96 after 21 days; type: functional; conditions: 6509/96, 504 h; outline: as §3
Candida albicans = assay: Antifungal activity against Candida albicans ATCC 24433 CCM 8320 at highest concentration measured after 24 to 48 hrs by alamar blue dye based broth microdilution assay; type: functional, organism-based
Candida tropicalis = assay: Antifungal activity against Candida tropicalis ATCC 750 CCM 8264 at highest concentration measured after 24 to 48 hrs by alamar blue dye based broth microdilution assay; type: functional, organism-based
[14] = Genotoxicity in Salmonella typhimurium TA100 at 30 uM in presence of rat liver S9 fraction by Ames test; type: toxicity, subcellular; conditions: salmonella enterica subsp. enterica serovar typhimurium, s9, 30 µM; outline: as §4
Aspergillus fumigatus = assay: Antifungal activity against Aspergillus fumigatus ATCC 204305 at highest concentration measured after 24 to 48 hrs by alamar blue dye based broth microdilution assay; type: functional, organism-based
Staphylococcus aureus [15] = assay: Antibacterial activity against methicillin-resistant Staphylococcus aureus subsp. aureus ATCC 43300 CCM 4750 at highest concentration measured after 24 to 48 hrs by alamar blue dye based broth microdilution assay; type: functional, organism-based
Mycobacterium avium [16] = assay: Antimycobacterial activity against Mycobacterium avium CNCTC My 330/88 after 14 days; type: functional; conditions: CNCTC My 330/88, 336 h; outline: as §5
Mycobacterium kansasii [17] = assay: Antimycobacterial activity against Mycobacterium kansasii 6509/96 after 14 days; type: functional; conditions: 6509/96, 336 h; outline: as §3
Mycobacterium kansasii [18] = assay: Antimycobacterial activity against Mycobacterium kansasii CNCTC My 235/80 after 7 days; type: functional; conditions: CNCTC My 235/80, 168 h; outline: as §3
Mycobacterium kansasii [19] = assay: Antimycobacterial activity against Mycobacterium kansasii 6509/96 after 7 days; type: functional; conditions: 6509/96, 168 h; outline: as §3
[20] = test system: Mycobacterium tuberculosis; assay: Antimycobacterial activity against XDR Mycobacterium tuberculosis Praha 131 after 14 days; type: functional; conditions: Praha 131, 336 h; outline: as §1
Escherichia coli = assay: Antibacterial activity against Escherichia coli ATCC 25922 CCM 3954 at highest concentration measured after 24 to 48 hrs by alamar blue dye based broth microdilution assay; type: functional, organism-based
[21] = Cytotoxicity against human A431 cells assessed as cell viability at 30 uM after 48 hrs by CellTiter 96 aqueous one solution assay relative to control; type: cell-based, A-431; conditions: read-out: Activity; outline: as §2
Lichtheimia corymbifera = assay: Antifungal activity against Lichtheimia corymbifera CCM 8077 at highest concentration measured after 24 to 48 hrs by alamar blue dye based broth microdilution assay; type: functional, organism-based

SMILES | Activity (Aspergillus flavus) | MIC99 [2] | viability at 48 h, 30 µM [3] | Activity (Enterococcus faecalis) | MIC99 (Mycobacterium kansasii [4]) | Activity [5] | Activity (Serratia marcescens) | Activity (Staphylococcus aureus [6]) | pIC50 (HepG2) | Activity [7] | pIC50 (A-431) | MIC99 (Mycobacterium kansasii [8]) | MIC99 (Mycobacterium avium [9]) | Activity (Klebsiella pneumoniae) | MIC99 [10] | MIC99 [11] | Activity (Pichia kudriavzevii) | Activity (Candida parapsilosis) | Activity [12] | Activity (Pseudomonas aeruginosa) | further results
O=c1nc(N2CCN(CC3CCCCC3)CC2)sc2c([N+](=O)[O-])cc(C(F)(F)F)cc12 [MACOZINONE] |  |  |  |  |  |  |  |  |  |  |  |  |  |  |  |  |  |  |  |  | MIC [1]: 0.0004 µM (≈ 0.000183 µg/mL)
O=[N+]([O-])c1cc(-c2nnc(SCc3ccc(Cl)c(Cl)c3)n2Cc2ccccc2)cc([N+](=O)[O-])c1 | inactive | 0.25 µM (≈ 0.129 µg/mL) | 103% | inactive | 0.25 µM (≈ 0.129 µg/mL) | inactive | inactive | inactive | < 4.52 | Toxic | < 4.52 | 0.25 µM (≈ 0.129 µg/mL) | 62 µM (≈ 32 µg/mL) | inactive | 0.25 µM (≈ 0.129 µg/mL) | 0.25 µM (≈ 0.129 µg/mL) | inactive | inactive | inactive | inactive | MIC99 (Mycobacterium kansasii [13]): 0.125 µM (≈ 0.0645 µg/mL); Activity (Candida albicans): inactive; Activity (Candida tropicalis): inactive; Activity [14]: Non-Toxic; Activity (Aspergillus fumigatus): inactive; Activity (Staphylococcus aureus [15]): inactive; MIC99 (Mycobacterium avium [16]): 62 µM (≈ 32 µg/mL); MIC99 (Mycobacterium kansasii [17]): 0.125 µM (≈ 0.0645 µg/mL); MIC99 (Mycobacterium kansasii [18]): 0.25 µM (≈ 0.129 µg/mL); MIC99 (Mycobacterium kansasii [19]): 0.06 µM (≈ 0.031 µg/mL); MIC99 [20]: 0.125 µM (≈ 0.0645 µg/mL); Activity (Escherichia coli): inactive; viability at 48 h, 30 µM [21]: 97%; Activity (Lichtheimia corymbifera): inactive
O=[N+]([O-])c1cc(-c2nnc(SCc3ccc(Cl)cc3)n2Cc2ccccc2)cc([N+](=O)[O-])c1 | inactive | 0.125 µM (≈ 0.0602 µg/mL) | 105% | inactive | 0.5 µM (≈ 0.241 µg/mL) | inactive | inactive | inactive | < 4.52 | Toxic | < 4.52 | 0.25 µM (≈ 0.12 µg/mL) | 62 µM (≈ 29.9 µg/mL) | inactive | 0.25 µM (≈ 0.12 µg/mL) | 0.25 µM (≈ 0.12 µg/mL) | inactive | inactive | inactive | inactive | MIC99 (Mycobacterium kansasii [13]): 0.125 µM (≈ 0.0602 µg/mL); Activity (Candida albicans): inactive; Activity (Candida tropicalis): inactive; Activity [14]: Non-Toxic; Activity (Aspergillus fumigatus): inactive; Activity (Staphylococcus aureus [15]): inactive; MIC99 (Mycobacterium avium [16]): 62 µM (≈ 29.9 µg/mL); MIC99 (Mycobacterium kansasii [17]): 0.125 µM (≈ 0.0602 µg/mL); MIC99 (Mycobacterium kansasii [18]): 0.125 µM (≈ 0.0602 µg/mL); MIC99 (Mycobacterium kansasii [19]): 0.06 µM (≈ 0.0289 µg/mL); MIC99 [20]: 0.125 µM (≈ 0.0602 µg/mL); Activity (Escherichia coli): inactive; viability at 48 h, 30 µM [21]: 95%; Activity (Lichtheimia corymbifera): inactive
